Variants at the floor of the assay were thinned out.

Data on 37 variants can be found in the RNAGym collection of RNA variant scans (doi:10.1126/science.aae0568).

Sequences and labels used below:
B1: tRNA (parent)
chain: GUUCCGUUGGCGUAAUGGUAACGCGUCUCCCUCCUAAGGAGAAGACUGCGGGUUCGAGUCCCGUACGGAACG

In the data set the parent is B1. Kind of data set: yeast fitness relative to wild type (ratio to wild type); higher = fitter; tRNA-Arg(CCU), competitive growth, 37 C, YPD. A digest of the protocol: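 Variants of the tRNA-Arg(CCU) gene were chemically synthesised with a 3% per-site mutation rate across 69 sites and placed at the native genomic locus in Saccharomyces cerevisiae. Six parallel replicates of the pooled strains were competed in YPD at 37°C for 24 hours, and gene amplicons from the start and end populations were read by 100-nucleotide paired-end sequencing. Darwinian fitness relative to wild type was derived from changes in genotype frequencies. Genotypes required ≥ 100 starting reads, and estimates < 0.5 were set to 0.5.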
On to GUUCCGUUGGCGUAAUGGUAACGCGUCUCCUUCCUAACGAGAAGACUGCGAGUUCAAGUCCCGUACGGAACG [C31U G38C G51A G56A], for which the yeast fitness came out at 0.543.
Then GUUCCGUUGGCGCAAUGGUAACGCGUCUCCCUCGUAAGGAGAAGAUUGCGGGUUCGUGUGCCGUCCGGAACG [U13C C34G C46U A57U C60G A65C], with ≤ 0.5.
As to GUUCCGUUGGCGUAAGGGUAACGCGUAUCCGUCCUAAGGAGGAGACUGCGGGUUCGAGUCACGUACGGAACG [U16G C27A C31G A42G C61A], the yeast fitness came out at 0.543.
Then GUUCCGUUGGCCUAAUGGUAACGCGUCUCCCUCAUAAGGAGAAGACUGCGGGUUCGAGUCCCGUACGGAUCG [G12C C34A A70U], with ≤ 0.5.
Then GUUGCGUUGGCGUAAUGGUAACGCGUCUCCCACGUAAGGACAAGACUGGGGGUUCGAGUCCCGUACGGAACG [C4G U32A C34G G41C C49G], with ≤ 0.5; and GUUCCGUUGGCGUAAUGGUAACGCGUAUUCCUCCUAAGGGGAAGACUGCGGGUUCGAGUCCCGUACGGAACG [C27A C29U A40G], with ≤ 0.5; and GUUGCGAUGGCGUAAUGGUAACGCGUCUCCGUCCUAAGGAGAAGACUGCGGGUUCGAGACCCGUACGGAACG [C4G U7A C31G U59A], with ≤ 0.5.
GUUCCGUUGGUGUAAUGGUAACACGUCUCCCUCCUAAGGAGAAGACUGCGGGUUCGAGUGCAGUACGGAACG [C11U G23A C60G C62A]: the yeast fitness was ≤ 0.5.
Consider GUUCCGUUGGCGUAAAGGUAACGCGUCUCCCUCCUAAGGAGAAGACUGCGGGUUCGAGUCCCGUACGGUACG [U16A A69U], for which the yeast fitness is 1.03.
Then GAUCCGUUGGCGUAAUGGUAACCCGUCUCCCUCCUAAGGAGAAGACUGCGGGUUCGAAUCCCGUACGGAACG [U2A G23C G58A], with ≤ 0.5; and GUACCGUUGGCGUAAUCGUAACGCGUCUCCCUCCUAAAGAGAAGACUGCGGGUUCGAGUCCCGUACGGAACG [U3A G17C G38A], with 0.557; and GUUCCGUUGGCGUAAUGGUAACGCGUCUCCUUCCUAAGGAGAAGACUGCGGGUUCGAGUCCCGUACGGUACG [C31U A69U], with 0.999.
Then GUUCCGUUGGCGUAAUGCUAACGCGUCUCCCUCCUAAGGAGAAGACUGCGAGUUCGAGUCCCGUACGGAACG [G18C G51A], with 0.518; and GUUACGUUGGCGUAAUGGUAACGGGUCUCCCUCCUAAGGAUAAGACUGCGGGUUCGAGUCCCGUACGGAACG [C4A C24G G41U], with ≤ 0.5.
GUUCCGUUGGCGUAAUGGUAUCGCGUCUCCCUCCUAAGGAGAAGUCUGCGGAUUCGAGUCCCGUACGGAACG [A21U A45U G52A]: the yeast fitness was ≤ 0.5.
Then GUUCCGUUGGCGUAAUGGUAACGCGUCUCGCUCCUACGGAGAAGACUGCGGGUUCGAGUCCCGUACGAAACG [C30G A37C G68A], with ≤ 0.5; and GUCCCGUUGGCGUAAUGGUUACGCGUCUCUCUCCUAGGGAGAAGACUGCGGGUUCGAGUCCCGUACGGACCG [U3C A20U C30U A37G A70C], with 0.708; and GUUCCGUUGGCGUAAUGGUAACGCGUCUCCCUCCUAAGGAGAAGAUUGCGGGCUCGAGUCCCGUACGGAUCG [C46U U53C A70U], with 0.608.
Then GUUCCGUUGGCGUAAUAGUAACGCGUCUCCCUCAUAAGGAGAAGACUGCGGGUUCGAGUCCGGUACGGAACG [G17A C34A C62G], with ≤ 0.5.
Then GUGCCGUUGGGGUAAUGGUAACGCGUCUCCCUCCUAAGGAGAAAACUACGGGUUCGAGUCCCGUACGGAACG [U3G C11G G44A G48A], with ≤ 0.5; and GUUCCGUUGGCGUAAUGGUAACGCGUUUCCCUCCUAAGGAGAAGACAGCGGGUUCGAGUCCCGUACGGAACG [C27U U47A], with 0.721.
Consider GUUCGGUUGACGUAAUGGUAACGCGUCUCCCUCCUAAGGGGAAGACUGCGGGUUCGAGUCCCGUACGGAGCG [C5G G10A A40G A70G], for which the yeast fitness was ≤ 0.5.
For the variant GAUCCGUUGGCGUAAUGGUGACGCGUGUCCCUCCUAAGGAGAAGACUGCGGGUUCGAGUCCCGUACGGAACG [U2A A20G C27G], the yeast fitness is ≤ 0.5.
Then GUUCCGUUACCGUAAUGGUGACGCCUCUCCCUUCUAAGGAGAAGACUGCGGGUUCGAGUCCCGUACGGAACG [G9A G10C A20G G25C C33U], with ≤ 0.5; and GUUCCGUUGGCGCAAUGGUAACGCCUCUCCCUCCUAAGGAGAAGACUGCGGGUUCGAGUCCCGUACGGAACG [U13C G25C], with 0.996; and GUUCCGUAGGCGUAAUGGUAACGCGUCUCCCUUCUAAGGAGAAGACUGCGGGUUCGAGUCCCGUACGGAACG [U8A C33U], with ≤ 0.5.
Then GUUCCGUUAGCAUAAUGGUAACGCGUGUCCCUCCUAAGGAGAAGACUGCGGGUUCGAGUCCCGUACGGAACG [G9A G12A C27G], with ≤ 0.5; and GUUCCGUUGGCGUAAUGGUAACGCGUUUCCCUCCUGGGGAGAAGACUGCGGGUUCCAGUCCCGUACGGAACG [C27U A36G A37G G56C], with ≤ 0.5; and GUUCCGUUGGCGUAAUGGUAAGGCGUCUCCGUCCUAAGGAGAAGACUGCGGCUUCGAGUCCCGUACGGAACG [C22G C31G G52C], with ≤ 0.5.
Then GUUCCAUGGGCGUAAUGGUAACGCGUCUCCCUCCUGAGGAGAAGACUGCGGGUUCGAGUCCCGUACGGAACG [G6A U8G A36G], with ≤ 0.5; and GUUCCGUUGGCGUAAUGGUAACGAGUCUCCGUCCUAAGGAGAAGACUGCGCGUUUGACUCCCGUACGGAACG [C24A C31G G51C C55U G58C], with ≤ 0.5; and GUUCCGUUGGCGUAAUGGUAACGCGUCUCCAUCCUAAGGAGAAGACUGCGGGUUAGAGUCCCGUACGGAACG [C31A C55A], with 0.666.
With GUUUCGUUGGCGUAAUGGUAACGCGUCUCCCUCCUAAGGAGAAGACUGUGGGUUCGAGUCCCGAACGGAACG [C4U C49U U64A], the yeast fitness came out at 0.589.
For GUUCCGUUGGCGUAAUGGUAACGGGUCUCCCUCCUAAGGAGAAGACUGCGGGUUCGAGUCCCGUACGGUACG [C24G A69U], the yeast fitness is 0.658.
Then GUUCCGUUGGCGUCAUGGUAACGCGUCUCCCUCCUAAGGAGAAGACUGCGAGUUCGAGUCCCGUACGGUGCG [A14C G51A A69U A70G], with ≤ 0.5.
Then GUUCCGUUGGCGUAAUGGUAACGCGUCUCCCUCCUAAGGAGAAGACUGCCGGUUCGUGUCACGUACGGAACG [G50C A57U C61A], with ≤ 0.5; and GUUCCGUUGGCGUAAUGGUAACGCGUCUCCCUCCUAAGGAGCAGACCGCGGGUUCGAGUCCCGUACGGAACG [A42C U47C], with 1.09.
